APJ antagonist: APJ receptor antagonism; CHO-K1 APJ beta-arrestin complementation, luminescence; 0.32% of 330,000 active; inhibition, % at 20 µM; P35414; AID 2521;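 active = inhibition above about 40% at 20 µM, limit read from the data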;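 note: cells challenged with 10 nM apelin-13 agonist together with compound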
CXCR6 block: blocks human CXCR6 beta-arrestin recruitment; inhibition, % at 20 µM; 0.36% of 360,000 active; CHO-K1 PathHunter CXCR6 beta-arrestin, luminescence; O00574; in the data active = inhibition above about 34%, passing the limit was not always enough;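 note: antagonist mode with CXCL16 agonist at 10 nM final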
CCR6 antag: antagonists of human CCR6 receptor | AID 493098 | 0.49% of 340,000 active | CHO-K1 CCR6 PathHunter beta-arrestin, luminescence, CCL20-stimulated | P51684 | inhibition, % at 20 µM;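 active = compounds whose inhibition of the agonist-driven luminescence signal at 20 µM reaches about 50%, limit read from the data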;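 note: cells stimulated with CCL20 at 14 nM final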
APJ ag: APJ receptor agonism; 0.11% of 330,000 active; P35414; AID 2520; activation, % at 20 µM; CHO-K1 APJ PathHunter beta-arrestin, luminescence; 0% DMSO wells, 100% apelin;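 active = activation more than six SD over the plate average, tested at 20 µM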
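Incubation: overnight seeding, 90 min compound at 25 °C, 1 h detection; test system: PathHunter CHO-K1 APJ (AGTRL-1) beta-arrestin reporter cells; amount: 1000 cells/well; doses: one dose, 20 µM compound, 1% DMSO; measured by: beta-gal luminescence; measure: agonist-driven arrestin binding to APJ; benchmarks: negative DMSO alone, positive Apelin-13 at 10 nM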
EBI2 block: blocks human EBI2 receptor beta-arrestin signaling | AID 651636 | inhibition, % at 5 µM | 0.81% of 360,000 active | EBI2 beta-arrestin recruitment, luminescence, 7a,25-OHC stimulated; in the data active = inhibition above about 38%;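 note: enzyme fragment complementation signal reports receptor beta-arrestin coupling in cells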
Target sequence (P32249 whole entry, looked up, the tested form may be a part): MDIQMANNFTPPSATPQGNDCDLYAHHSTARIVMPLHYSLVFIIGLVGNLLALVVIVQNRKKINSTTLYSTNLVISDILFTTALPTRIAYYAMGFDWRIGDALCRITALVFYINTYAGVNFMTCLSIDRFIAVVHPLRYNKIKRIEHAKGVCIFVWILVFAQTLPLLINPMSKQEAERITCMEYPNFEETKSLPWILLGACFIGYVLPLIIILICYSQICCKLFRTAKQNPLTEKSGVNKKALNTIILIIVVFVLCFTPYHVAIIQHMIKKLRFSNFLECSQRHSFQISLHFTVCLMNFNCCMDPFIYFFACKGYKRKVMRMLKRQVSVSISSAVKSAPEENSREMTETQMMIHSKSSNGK
EBI2 conf: confirmation of human EBI2 receptor antagonists | shares compounds with EBI2 block | EBI2 beta-arrestin luminescence, 7a,25-OHC antagonism | inhibition, % at 5 µM | 29% of 2,400 active | AID 651997;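 active = inhibition of at least 50%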
EBI2 agonist: EBI2 agonism counter-screen | EBI2-expressing cells, agonist mode, luminescence, 60 min; 0% vehicle, 100% 7α,25-dihydroxycholesterol control | activation, % at 5 µM | AID 652000 | shares compounds with EBI2 block | 2,400 tested, under 10 active;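 active = activation of at least 50%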
bGal counter: beta-galactosidase inhibition counter-screen; shares compounds with EBI2 block; purified beta-galactosidase, luminescent Galacton Star, 15 min; inhibition, % at 5 µM; 1% of 2,400 active; AID 652176;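 active = replicate-average signal at least 3 plate SD below neutral wells, shown as high inhibition, flagging enzyme-inhibiting false positives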;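 note: higher means stronger loss of beta-gal luminescence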
Numbers stand for hits; n = inactive; x = not tested or not shown. A selection: hits, their analogues and other compounds. The true share with any hit is near 1.5%.

SMILES	APJ antagonist	CXCR6 block	CCR6 antag	APJ ag	EBI2 block	EBI2 conf	EBI2 agonist	bGal counter
CC(=O)Nc1sc(N)nc1-c1ccccc1	n	n	n	n	n	x	x	x
O=C(c1ccc(Cl)cc1)C1CCN(C(=O)c2ccc(F)cc2)CC1	n	n	n	n	49	n	n	n
O=C1OCCC1Sc1nnc(-c2ccccc2Cl)n1Cc1ccccc1 (stereo not given)	n	n	n	n	53.5	n	n	n
O=C1OCCC1Sc1nnc(-c2ccccc2Br)n1Cc1ccccc1 (stereo not given)	n	n	n	n	n	x	x	x
CCNc1c(N)c(=O)oc2ccccc12	n	n	n	n	n	x	x	x
CCOC(=O)c1ccc(S(=O)(=O)N2CCC(C(=O)NCC3COc4ccccc4O3)CC2)cc1 (stereo not given)	x	n	x	x	n	x	x	x
COc1cc(/C=C2/CCCC(C(=O)C(F)(F)F)=C2O)ccc1O	n	n	n	n	n	x	x	x
COc1ccc(OC)c(S(=O)(=O)N2CCN(c3ccccc3)CC2)c1	n	n	n	n	n	x	x	x
CC1(C(=O)NS(=O)(=O)c2ccccc2Cl)CCN1C(=O)CC1CCCC1 (stereo not given)	x	n	x	x	n	x	x	x
COC(=O)[C@@]12C[C@@H](CC(=O)N3CCCCC3)C(=O)N(Cc3ccco3)C1=CCC(C)(C)C2	x	x	x	x	n	x	x	x
CC(=NNc1nc2ccccc2o1)c1cc2ccccc2cn1	x	n	n	x	n	x	x	x
COc1ccc(NC(=O)c2ccc(OC(=S)N(C)c3ccc(OC)cc3)cc2)cc1	n	n	n	n	86	74	n	n
COc1cccc2sc(N3CCN(C(=O)c4ccc([N+](=O)[O-])o4)CC3)nc12	n	n	n	n	n	x	x	x
O=C(Nc1ccc(Cl)cc1F)c1ccc2c(c1)C(=O)N(Cc1ccncc1)C2=O	n	n	n	n	51	n	n	n
COc1cc(Cl)ccc1OC1(C)CCN(Cc2cccn2-c2nccs2)C1 (stereo not given)	x	n	x	x	n	x	x	x
COc1ccc(N=C2C(=Nc3ccc(OC)cc3)N(c3ccc(OC)cc3)C(=S)N2c2ccccc2)cc1	n	n	n	n	64	n	n	n
Cc1cc(C)cc(N2C(=O)c3nccnc3C2=O)c1	n	n	n	n	n	x	x	x
O=c1cc(CO)[nH]nc1CO	x	n	x	x	n	x	x	x
COc1ccc([C@H]2CC(=O)C=C(c3ccc(SC)cc3)C2)cc1	n	n	n	n	71.1	n	n	n
O=C(CS)Nc1ccc2ccccc2c1	x	n	n	x	40	n	n	n
COc1ccc([C@H]2CC(=O)C=C(c3ccccc3)C2)cc1	n	n	n	n	41.4	n	n	n
CCOC(=O)[C@]12CCCC=C1N(Cc1cccc3ccccc13)C(=O)[C@H](CC(=O)N1CCCC1)C2	x	n	x	x	n	x	x	x
COc1ccc(NC(=O)C(c2ccncc2)n2c(=O)c(-c3ccccc3)nc3ccccc32)cc1 (stereo not given)	x	x	x	x	n	x	x	x
CCOC(=O)N1CCN(C(=O)c2cc3cc(Cl)ccc3[nH]2)CC1	n	n	n	n	93	73	n	n
CCOc1ccc(N2CC(C(=O)Nc3ccc(S(=O)(=O)N4CCCC4)cc3)CC2=O)cc1 (stereo not given)	n	n	n	n	53	n	n	n
SMILES	APJ antagonist	CXCR6 block	CCR6 antag	APJ ag	EBI2 block	EBI2 conf	EBI2 agonist	bGal counter
O=C(Cn1nc(C(F)F)cc1C(F)F)NNC(=S)Nc1ccc(F)cc1	n	n	n	n	n	x	x	x
O=S(=O)(c1cccs1)N1CCN(CCOc2ccc(Cl)cc2)CC1	n	n	n	n	64	n	n	n
COc1ccc(NC(=O)C2(C)Cc3c(-c4cccc(NC(C)=O)c4)ccnc3O2)cn1 (stereo not given)	x	n	x	x	n	x	x	x
O=C(/C=C/c1ccc(F)cc1)N1CCN(c2ncccn2)CC1	n	n	n	n	93	78	n	n
CC(C)C[C@H]1CNC(=S)N1CC1CCN(CCCCc2ccccc2)CC1	x	n	n	x	n	x	x	x
COc1ccc(C(C)(NC(C)=O)c2nc(-c3ccccc3OC)cs2)cc1 (stereo not given)	x	n	x	x	n	x	x	x
CCc1ccc(C(=O)/C=C/c2ccc([N+](=O)[O-])o2)cc1	n	n	n	n	n	x	x	x
CC1C(=O)N(Cc2cn(CCC3OCCO3)nn2)CCS(=O)(=O)N1Cc1ccc(-c2ccc(Cl)c(Cl)c2)cc1 (stereo not given)	x	n	x	x	n	x	x	x
COc1ccccc1N1CCN(C(=O)c2cc3c(s2)-c2ccccc2OC3)CC1	n	n	n	n	85	82	n	n
COCCCn1c(SCc2ccccc2)nc2cc(OC)c(OC)cc2c1=N	n	n	n	n	54	n	n	n
CN(Cc1ccccc1)C(=O)c1cc2cc(F)ccc2[nH]1	n	n	n	n	55	58	n	n
COc1ccc(-n2nnnc2C(c2ccccc2OC(F)(F)F)N2CCN(C/C=C/c3ccccc3)CC2)cc1 (stereo not given)	x	n	x	x	90	55	n	n
CCc1nc2ccc(C(=O)NCCOc3ccc(OC)cc3)cn2c1N(C)Cc1cccs1	x	n	x	x	57	n	n	n
COc1ccc(OC)c(NC(=O)C2(C)CCN2C(=O)CCC2CCCC2)c1 (stereo not given)	x	n	x	x	n	x	x	x
COc1ccc(C(=O)Nc2ccc3ccccc3c2)cc1	n	n	n	n	55	n	n	n
COc1ccc(CCC(=O)N2CCN(S(=O)(=O)c3ccc(OC)c([N+](=O)[O-])c3)CC2)cc1	x	n	x	x	54	n	n	n
COc1ccc(OCC(=O)N2CCN(C(=O)c3ccccc3)CC2)cc1	n	n	n	n	77	74	n	n
CCc1ccc(C(C)NC(=O)/C=C/c2ccc(Br)cc2)cc1 (stereo not given)	n	n	n	n	61	n	n	n
CCN1/C(=C2\C(=O)N(C)C(=S)N2C)C=Cc2cc(OC)ccc21	n	n	n	n	n	x	x	x
Cc1nc(NC(=O)CSc2nnc(-c3ccccc3)c(-c3ccccc3)n2)c(Cl)cc1Cl	n	n	n	n	41.5	n	n	n
COC(=O)c1ccc(N=c2sc(C(=O)OC)cc(=O)n2C)cc1	x	n	n	x	66	78	n	n

High-throughput results from PubChem BioAssay.
